What was measured:
[1] = target: T1, Type II restriction enzyme PstI (Providencia stuartii, UniProt P00640); experiment: Inhibition of Providencia stuartii Pst 1 assessed as undigested supercoiled pBR322 DNA concentration
T1 sequence (P00640 whole entry): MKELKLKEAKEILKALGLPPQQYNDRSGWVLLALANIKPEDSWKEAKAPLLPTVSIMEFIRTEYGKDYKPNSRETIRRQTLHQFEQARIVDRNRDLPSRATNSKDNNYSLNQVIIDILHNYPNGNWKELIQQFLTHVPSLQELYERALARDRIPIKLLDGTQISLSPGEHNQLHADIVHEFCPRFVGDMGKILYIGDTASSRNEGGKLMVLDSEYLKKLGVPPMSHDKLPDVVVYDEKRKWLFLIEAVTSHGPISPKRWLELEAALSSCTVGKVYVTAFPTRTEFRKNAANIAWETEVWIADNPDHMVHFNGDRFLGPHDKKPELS
In short: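 Restriction enzyme or nuclease activity followed as the remaining undigested supercoiled pBR322 DNA (or RNA) after reaction.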

DNA topoisomerase 1 = target: T2, DNA topoisomerase 1 (Mus musculus, UniProt Q04750); experiment: Inhibition topoisomerase 1 in mouse NIH/3T3 cells assessed as conversion of supercoiled pBR322 DNA to relaxed form; type: cell-based, NIH3T3
T2 sequence (Q04750 whole entry): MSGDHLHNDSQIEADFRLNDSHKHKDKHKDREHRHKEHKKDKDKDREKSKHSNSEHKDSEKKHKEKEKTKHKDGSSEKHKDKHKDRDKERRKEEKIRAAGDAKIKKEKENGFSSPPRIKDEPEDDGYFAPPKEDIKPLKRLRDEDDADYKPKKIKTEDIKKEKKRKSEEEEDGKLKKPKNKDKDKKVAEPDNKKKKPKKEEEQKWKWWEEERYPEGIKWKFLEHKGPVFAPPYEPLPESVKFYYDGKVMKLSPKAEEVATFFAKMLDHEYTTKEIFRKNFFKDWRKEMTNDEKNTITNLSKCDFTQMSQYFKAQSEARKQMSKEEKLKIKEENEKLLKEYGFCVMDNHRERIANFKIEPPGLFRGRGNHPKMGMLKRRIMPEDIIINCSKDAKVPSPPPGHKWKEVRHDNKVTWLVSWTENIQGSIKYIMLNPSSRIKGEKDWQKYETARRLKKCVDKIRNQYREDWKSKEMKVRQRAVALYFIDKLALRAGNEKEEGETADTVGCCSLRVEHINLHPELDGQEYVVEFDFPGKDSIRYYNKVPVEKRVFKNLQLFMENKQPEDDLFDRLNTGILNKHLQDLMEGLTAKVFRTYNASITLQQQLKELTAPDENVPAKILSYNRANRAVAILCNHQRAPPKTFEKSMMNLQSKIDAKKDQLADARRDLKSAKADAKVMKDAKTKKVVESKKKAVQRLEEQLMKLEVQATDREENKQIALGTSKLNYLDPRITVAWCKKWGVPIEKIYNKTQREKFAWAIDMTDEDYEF
In short: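 Enzyme source: Vero or NIH3T3 cells cultured 5 days, washed in PBS and pelleted (1 × 10^6 cells). Lysed 30 min on ice in 200 µL buffer (10 mM Tris-HCl pH 7.5, MgCl2, EGTA, AEBSF, β-mercaptoethanol, 0.5% CHAPS, 10% glycerin); the cleared supernatant relaxed supercoiled pBR322. Gel densitometry; IC50 is the amount halving activity.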

DNA topoisomerase = target: T3, DNA topoisomerase (Bos taurus, UniProt A0JN73); experiment: Inhibition calf thymus gland topoisomerase 1 assessed as conversion of supercoiled pBR322 DNA to relaxed form
T3 sequence (A0JN73 whole entry): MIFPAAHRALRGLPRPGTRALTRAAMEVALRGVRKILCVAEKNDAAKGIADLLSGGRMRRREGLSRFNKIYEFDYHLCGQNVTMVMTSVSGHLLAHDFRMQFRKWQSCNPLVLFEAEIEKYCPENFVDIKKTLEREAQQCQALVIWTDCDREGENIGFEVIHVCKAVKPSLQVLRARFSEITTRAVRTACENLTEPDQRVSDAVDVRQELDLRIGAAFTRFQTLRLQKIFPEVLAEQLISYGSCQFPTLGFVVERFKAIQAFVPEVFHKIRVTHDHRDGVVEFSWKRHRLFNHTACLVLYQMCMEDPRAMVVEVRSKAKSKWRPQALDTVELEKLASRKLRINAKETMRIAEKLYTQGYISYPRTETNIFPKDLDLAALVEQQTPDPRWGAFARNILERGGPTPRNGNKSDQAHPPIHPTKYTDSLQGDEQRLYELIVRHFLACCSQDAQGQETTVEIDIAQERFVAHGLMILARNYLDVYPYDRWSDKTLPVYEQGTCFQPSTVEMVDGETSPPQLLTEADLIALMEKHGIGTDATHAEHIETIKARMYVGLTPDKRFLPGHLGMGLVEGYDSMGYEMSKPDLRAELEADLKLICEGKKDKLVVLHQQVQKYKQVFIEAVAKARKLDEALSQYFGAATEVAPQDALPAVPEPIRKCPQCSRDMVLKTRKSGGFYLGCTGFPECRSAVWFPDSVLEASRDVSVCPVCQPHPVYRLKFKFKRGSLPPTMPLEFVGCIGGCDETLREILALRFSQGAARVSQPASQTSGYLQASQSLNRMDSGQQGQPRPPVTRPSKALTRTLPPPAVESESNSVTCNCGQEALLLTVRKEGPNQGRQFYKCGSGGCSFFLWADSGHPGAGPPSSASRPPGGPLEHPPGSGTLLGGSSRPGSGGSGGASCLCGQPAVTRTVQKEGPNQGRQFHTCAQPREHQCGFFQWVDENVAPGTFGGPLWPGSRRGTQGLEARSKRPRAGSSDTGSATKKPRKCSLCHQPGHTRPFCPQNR

[2] = Inhibition of wheat germ topoisomerase 1 assessed as conversion of supercoiled pBR322 DNA to relaxed form; parameters: species or system Triticum aestivum

SMILES | IC50 [1] [µM] | IC50 (DNA topoisomerase 1) [µM] | IC50 (DNA topoisomerase) [µM] | IC50 [2] [nM]
CC[C@@]1(O)C(=O)OCc2c1cc1n(c2=O)Cc2cc3ccccc3nc2-1 [CAMPTOTHECIN] | > 300 | 12 | 17 | 3000
COc1cccc2c1C(=O)c1c(O)c3c(c(O)c1C2=O)C[C@@](O)(C(=O)CO)C[C@@H]3O[C@H]1C[C@H](N)[C@H](O)[C@H](C)O1 [DOXORUBICIN] | > 200 | > 200 | > 200 | > 200000
O=C1Oc2cc(O)ccc2/C1=C\c1ccc(O)cc1 [ISOAUROSTATIN] | > 400 | > 400 | 307 | 67000
C=C1NC(=O)C(C)C(CCC(C)C(=O)/C=C/C(C)=C/CC(C)CCCCCCC)OC(=O)[C@H](CC(OS(=O)(=O)O)C(N)=O)NC(=O)[C@@H](C)CNC1=O (stereo partly specified) [TOPOSTATIN] | 19 | 47 | 17 | 1000

Source: ChEMBL document CHEMBL1155708, “Isoaurostatin, a novel topoisomerase inhibitor produced by Thermomonospora alba” (J Nat Prod, 2001)
